Legend:
Rattus norvegicus = test: Ratio of AUC's for parent compound after prodrug dosing and parent compound dosing in rat at 1 mg/kg, iv; assay type: ADME, organism-based; set-up: dose 1 mg/kg, route intravenous; conditions: in vivo
How it was run: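 Prodrug and parent were each given intravenously in DMSO to rats at 1 mpk. The value is the AUC of parent after prodrug dosing divided by the AUC after direct parent dosing, expressed as a percentage.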

[1] = Half life in dog at 0.4 mg/kg, iv; assay type: ADME, organism-based, Canis lupus familiaris; set-up: dose 0.4 mg/kg, route intravenous; conditions: in vivo
How it was run: (§1)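 Given intravenously to dogs at 0.4 mpk, with DMSO as the vehicle.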

[2] = Plasma clearance in dog at 0.4 mg/kg, iv; assay type: ADME, organism-based, Canis lupus familiaris; set-up: dose 0.4 mg/kg, route intravenous; how it was run: as §1
Canis familiaris = test: Ratio of AUC's for parent compound after prodrug dosing and parent compound dosing in dog at 0.4 mg/kg, iv; assay type: ADME, organism-based, Canis lupus familiaris; set-up: dose 0.4 mg/kg, route intravenous; conditions: in vivo
How it was run: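 Prodrug and parent were each given intravenously in DMSO to dogs at 0.4 mpk. The value is the AUC of parent after prodrug dosing divided by the AUC after direct parent dosing, expressed as a percentage.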

[3] = Plasma clearance in rat at 1 mg/kg, iv; assay type: ADME, organism-based; set-up: dose 1 mg/kg, route intravenous
How it was run: (§2)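 Given intravenously to rats at 1 mpk, with DMSO as the vehicle.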

[4] = Half life in rat at 1 mg/kg, iv; assay type: ADME, organism-based; set-up: dose 1 mg/kg, route intravenous; conditions: in vivo; how it was run: as §2
[5] = biological target: T1, Kinesin-like protein KIF11 (Homo sapiens, UniProt P52732); test: Inhibition of KSP by ATPase assay
T1 sequence (P52732 whole entry): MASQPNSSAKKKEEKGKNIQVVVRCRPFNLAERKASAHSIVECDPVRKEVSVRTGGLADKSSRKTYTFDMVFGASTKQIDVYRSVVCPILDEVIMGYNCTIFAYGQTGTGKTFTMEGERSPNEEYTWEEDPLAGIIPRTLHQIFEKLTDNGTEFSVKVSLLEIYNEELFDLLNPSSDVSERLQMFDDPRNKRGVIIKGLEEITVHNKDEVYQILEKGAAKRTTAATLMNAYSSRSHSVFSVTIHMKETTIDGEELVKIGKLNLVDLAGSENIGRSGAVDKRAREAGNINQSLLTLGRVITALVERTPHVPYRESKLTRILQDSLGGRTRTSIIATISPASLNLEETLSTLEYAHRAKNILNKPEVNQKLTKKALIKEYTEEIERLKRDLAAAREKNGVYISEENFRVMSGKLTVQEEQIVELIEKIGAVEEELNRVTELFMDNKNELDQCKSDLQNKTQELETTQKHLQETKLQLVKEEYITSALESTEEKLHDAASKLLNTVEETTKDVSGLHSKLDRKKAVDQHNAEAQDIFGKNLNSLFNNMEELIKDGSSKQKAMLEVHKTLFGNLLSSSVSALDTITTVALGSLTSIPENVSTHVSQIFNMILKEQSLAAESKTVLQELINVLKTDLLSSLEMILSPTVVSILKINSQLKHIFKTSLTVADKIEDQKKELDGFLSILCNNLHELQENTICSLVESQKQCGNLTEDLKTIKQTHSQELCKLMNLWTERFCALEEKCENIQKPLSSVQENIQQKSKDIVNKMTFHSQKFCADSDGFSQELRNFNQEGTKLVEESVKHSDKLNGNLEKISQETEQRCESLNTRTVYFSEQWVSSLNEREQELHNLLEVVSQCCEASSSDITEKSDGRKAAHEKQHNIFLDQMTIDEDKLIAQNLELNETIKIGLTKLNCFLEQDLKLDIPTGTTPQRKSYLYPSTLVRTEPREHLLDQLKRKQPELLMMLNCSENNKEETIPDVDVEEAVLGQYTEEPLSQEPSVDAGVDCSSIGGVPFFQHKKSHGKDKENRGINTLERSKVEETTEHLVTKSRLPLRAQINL

A2780 = test: Mitotic arrest in A2780 cells; assay type: functional, cell-based; conditions: Homo sapiens
How it was run: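 M-phase arrest read out by antibody-based detection of phosphonucleolin. Values are the average of at least two determinations, with standard deviations of 25–50%.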

[6] = biological target: Voltage-gated inwardly rectifying potassium channel KCNH2 (Homo sapiens, UniProt Q12809); test: Inhibitory activity against human hERG receptor expressed in HEK cells
Sequence of Voltage-gated inwardly rectifying potassium channel KCNH2 (Q12809 whole entry): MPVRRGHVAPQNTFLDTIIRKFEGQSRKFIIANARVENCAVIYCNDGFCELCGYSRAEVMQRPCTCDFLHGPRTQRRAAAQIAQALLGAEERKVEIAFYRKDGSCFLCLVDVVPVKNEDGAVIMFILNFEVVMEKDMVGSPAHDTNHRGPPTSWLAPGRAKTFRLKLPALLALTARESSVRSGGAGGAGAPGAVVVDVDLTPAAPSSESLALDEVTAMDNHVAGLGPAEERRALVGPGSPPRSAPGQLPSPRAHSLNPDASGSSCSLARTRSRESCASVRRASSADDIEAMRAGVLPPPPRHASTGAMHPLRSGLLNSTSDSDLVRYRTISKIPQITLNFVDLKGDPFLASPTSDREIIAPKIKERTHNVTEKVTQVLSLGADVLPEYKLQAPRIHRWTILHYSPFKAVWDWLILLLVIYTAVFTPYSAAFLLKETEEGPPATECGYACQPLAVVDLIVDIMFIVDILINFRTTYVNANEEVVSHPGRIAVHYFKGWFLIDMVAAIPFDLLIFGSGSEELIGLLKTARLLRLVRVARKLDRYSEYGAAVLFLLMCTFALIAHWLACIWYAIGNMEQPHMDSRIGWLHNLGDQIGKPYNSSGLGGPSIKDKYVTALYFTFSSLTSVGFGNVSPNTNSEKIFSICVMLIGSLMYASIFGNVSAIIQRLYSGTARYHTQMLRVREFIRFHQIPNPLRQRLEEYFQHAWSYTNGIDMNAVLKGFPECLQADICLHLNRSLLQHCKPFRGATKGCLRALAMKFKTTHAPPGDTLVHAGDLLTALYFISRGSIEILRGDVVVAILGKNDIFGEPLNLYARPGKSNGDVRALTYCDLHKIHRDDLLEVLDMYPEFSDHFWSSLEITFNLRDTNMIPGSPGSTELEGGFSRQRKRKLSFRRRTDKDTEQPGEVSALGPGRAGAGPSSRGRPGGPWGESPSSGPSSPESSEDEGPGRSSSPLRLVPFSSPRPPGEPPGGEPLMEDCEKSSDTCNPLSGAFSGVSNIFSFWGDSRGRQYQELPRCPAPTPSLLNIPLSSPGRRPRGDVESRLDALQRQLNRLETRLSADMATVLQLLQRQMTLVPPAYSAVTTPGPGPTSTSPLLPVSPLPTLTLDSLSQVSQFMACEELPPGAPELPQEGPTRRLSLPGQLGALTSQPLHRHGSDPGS

Row | SMILES | half-life [1] | half-life [4] | IC50 [5] | EC50 (A2780) | other results
1 | CC(C)(C)[C@H](O)C(=O)N1CC(c2cc(F)ccc2F)=C[C@H]1c1cccc(O)c1 | – | – | 1.3 nM | 2.6 nM | –
2 | CN(C)C(=O)N1CC(c2cc(F)ccc2F)=C[C@H]1c1cccc(OP(=O)(O)O)c1 | 15 min | 9 min | – | – | –
3 | O=C([C@@H](O)C1CC1)N1CC(c2cc(F)ccc2F)=C[C@H]1c1cccc(O)c1 | – | – | 2.9 nM | 3.1 nM | –
4 | CC(C)(C)C(=O)N1CC(c2cc(F)ccc2F)=C[C@H]1c1cccc(O)c1 | – | – | 13 nM | 37 nM | IC50 [6]: 7800 nM
5 | CN(C)C(=O)N1CC(c2cc(F)ccc2F)=C[C@H]1c1cccc(O)c1 | 90 min | 18 min | 7 nM | 22 nM | clearance [2]: 13 mL/min/kg; clearance [3]: 68 mL/min/kg

Now from value to compound, other results behind:

Row | half-life [1] | half-life [4] | IC50 [5] | EC50 (A2780) | SMILES | other results
6 | 168 min | 18 min | – | – | CC(C)(C)[C@H](NC(=O)OCCO)C(=O)N1CC(c2cc(F)ccc2F)=C[C@H]1c1ccccc1 | Ratio AUC (Rattus norvegicus): 57%; clearance [2]: 11 mL/min/kg; Ratio AUC (Canis familiaris): 38%; clearance [3]: 68 mL/min/kg
7 | < 6 min | < 6 min | – | – | CC(C)(C)[C@H](NC(=O)OCCOP(=O)(O)O)C(=O)N1CC(c2cc(F)ccc2F)=C[C@H]1c1ccccc1 | –
8 | – | – | 0.5 nM | 3 nM | N[C@H](C(=O)N1CC(c2cc(F)ccc2F)=C[C@H]1c1cccc(O)c1)C1CC1 | –
9 | – | – | 4 nM | 9.1 nM | CN(CCO)C(=O)N1CC(c2cc(F)ccc2F)=C[C@H]1c1cccc(O)c1 | –
10 | – | – | 1.2 nM | 3.3 nM | CC(C)[C@H](N)C(=O)N1CC(c2cc(F)ccc2F)=C[C@H]1c1cccc(O)c1 | –
11 | – | – | 5.5 nM | 8.5 nM | CN(C(=O)N1CC(c2cc(F)ccc2F)=CC1c1cccc(O)c1)C1CCNCC1 (racemic) | –

Source: ChEMBL document CHEMBL1146124, “Kinesin spindle protein (KSP) inhibitors. Part 3: synthesis and evaluation of phenolic 2,4-diaryl-2,5-dihydropyrroles with reduced hERG binding and employment of a phosphate prodrug strategy for aqueous solubility” (Bioorg Med Chem Lett, 2006)
